Key:
fMet-Leu-Phe receptor = target: T1, fMet-Leu-Phe receptor (Homo sapiens, UniProt P21462); assay: Inhibitory activity against human formylpeptide receptor (FPR) of human leukemia HL-60 cells; assay type: cell-based
T1 sequence (P21462 whole entry): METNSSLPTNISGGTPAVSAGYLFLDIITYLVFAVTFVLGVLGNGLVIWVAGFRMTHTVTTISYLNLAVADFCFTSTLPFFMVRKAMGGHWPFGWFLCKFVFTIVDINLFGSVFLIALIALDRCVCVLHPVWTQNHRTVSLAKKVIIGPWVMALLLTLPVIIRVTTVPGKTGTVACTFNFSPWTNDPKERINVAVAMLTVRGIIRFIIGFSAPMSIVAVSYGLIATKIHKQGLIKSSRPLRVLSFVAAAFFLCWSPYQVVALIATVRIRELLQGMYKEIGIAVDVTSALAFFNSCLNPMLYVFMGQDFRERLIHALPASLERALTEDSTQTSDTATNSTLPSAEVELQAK
In short: (§1)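 HL-60 cells differentiated 48 h with 0.2 mM dibutyryl cAMP, washed, then treated with 5 μM cytochalasin B (5–10 min, 37 °C). Stimulated 10 min with 30 nM f-MLF. N-acetyl-β-D-glucosaminidase release read at 410 nm on p-nitrophenyl substrate after spontaneous-release subtraction. Duplicate wells; IC20/IC50 as mean ± SD of independent experiments.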

[1] = target: T2, fMet-Leu-Phe receptor (Homo sapiens) (UniProt P21462); assay: Inhibitory activity against Human formylpeptide receptor (FPR) of human leukemia HL-60 cells; assay type: cell-based; in short: as §1
T2 sequence (whole entry): T1 sequence (P21462 whole entry)

IC50 (fMet-Leu-Phe receptor)	IC20 [1]	Compound
590 nM		C/C=C/C[C@@H](C)[C@@H](O)[C@H]1C(=O)N[C@@H]([C@@H](C)O)C(=O)N(C)CC(=O)N(C)[C@@H](CC(C)C)C(=O)N[C@@H](CC(C)C)C(=O)N(C)[C@@H](CC(C)C)C(=O)N[C@@H](C)C(=O)N[C@H](C)C(=O)N(C)[C@@H](CC(C)C)C(=O)N[C@@H](CC(C)C)C(=O)N(C)[C@@H](C(C)C)C(=O)N1C
	> 10 µM	C/C=C/C[C@@H](C)[C@@H](O)[C@H]1C(=O)N[C@@H]([C@@H](C)O)C(=O)N(C)CC(=O)N[C@@H](C(C)C)C(=O)N[C@H](C(C)C)C(=O)N(C)[C@H](CC(C)C)C(=O)N[C@@H](C)C(=O)N[C@H](C)C(=O)N(C)[C@@H](CC(C)C)C(=O)N(C)[C@@H](CC(C)C)C(=O)N(C)[C@@H](C(C)C)C(=O)N1C
	0.8 µM	C/C=C/C[C@@H](C)[C@@H](O)[C@H]1C(=O)N[C@@H]([C@@H](C)O)C(=O)N(C)CC(=O)N(C)[C@H](CC(C)C)C(=O)N[C@@H](CC(C)C)C(=O)N(C)[C@H](CC(C)C)C(=O)N[C@@H](C)C(=O)N[C@H](C)C(=O)N(C)[C@@H](CC(C)C)C(=O)N[C@@H](C)C(=O)N(C)[C@@H](C(C)C)C(=O)N1C
	2.05 µM	C/C=C/C[C@@H](C)[C@@H](O)[C@H]1C(=O)N[C@@H]([C@@H](C)O)C(=O)N(C)CC(=O)N(C)[C@H](CC(C)C)C(=O)N[C@H](C(C)C)C(=O)N(C)[C@H](CC(C)C)C(=O)N[C@@H](C)C(=O)N[C@H](C)C(=O)N(C)[C@@H](CC(C)C)C(=O)N[C@@H](CC(C)C)C(=O)N(C)[C@@H](C(C)C)C(=O)N1C
	0.37 µM	C/C=C/C[C@@H](C)[C@@H](O)[C@H]1C(=O)N[C@@H](CC)C(=O)N(C)CC(=O)N(C)[C@H](CC(C)C)C(=O)N[C@H](C(C)C)C(=O)N[C@@H](CC(C)C)C(=O)N[C@@H](C)C(=O)N[C@H](C)C(=O)N(C)[C@@H](CC(C)C)C(=O)N[C@@H](CC(C)C)C(=O)N(C)[C@@H](C(C)C)C(=O)N1C
	0.09 µM	C/C=C/C[C@@H](C)[C@@H](O)[C@H]1C(=O)N[C@@H]([C@@H](C)O)C(=O)N(C)CC(=O)N(C)[C@H](CC(C)C)C(=O)N[C@@H]([C@@H](C)CC)C(=O)N(C)[C@H](CC(C)C)C(=O)N[C@@H](C)C(=O)N[C@H](C)C(=O)N(C)[C@@H](CC(C)C)C(=O)N(C)[C@@H](CC(C)C)C(=O)N(C)[C@@H](C(C)C)C(=O)N1C
	0.2 µM	C/C=C/C[C@@H](C)[C@@H](O)[C@H]1C(=O)N[C@@H]([C@@H](C)O)C(=O)N(C)CC(=O)N(C)[C@H](CC(C)C)C(=O)N[C@@H](CC(C)C)C(=O)N(C)[C@H](CC(C)C)C(=O)N[C@@H](C)C(=O)N[C@H](C)C(=O)N(C)[C@@H](CC(C)C)C(=O)N[C@@H](CC(C)C)C(=O)N(C)[C@@H](C(C)C)C(=O)N1C
	3.8 µM	C/C=C/C[C@@H](C)[C@@H](O)[C@H]1C(=O)N[C@@H](CC)C(=O)N(C)CC(=O)N(C)[C@H](CC(C)C)C(=O)N[C@H](C(C)C)C(=O)N(C)[C@H](CC(C)C)C(=O)N[C@@H](C)C(=O)N[C@H](C)C(=O)N(C)[C@@H](CC(C)C)C(=O)N(C)[C@@H](CC(C)C)C(=O)N[C@@H](C(C)C)C(=O)N1C
	0.65 µM	C/C=C/C[C@@H](C)[C@@H](O)[C@H]1C(=O)N[C@@H](CC)C(=O)N(C)CC(=O)N(C)[C@H](CC(C)C)C(=O)N[C@H](C(C)C)C(=O)N(C)[C@H](CC(C)C)C(=O)N[C@@H](C)C(=O)N[C@H](C)C(=O)N(C)[C@@H](CC(C)C)C(=O)N[C@@H](CC(C)C)C(=O)N(C)[C@@H](C(C)C)C(=O)N1C
	8.9 µM	C/C=C/C[C@@H](C)[C@@H](O)[C@H]1C(=O)N[C@@H](CCC)C(=O)N(C)CC(=O)N(C)[C@H](CC(C)C)C(=O)N[C@@H](CC(C)C)C(=O)N(C)[C@H](CC(C)C)C(=O)N[C@@H](C)C(=O)N[C@H](C)C(=O)N(C)[C@@H](CC(C)C)C(=O)N(C)[C@@H](CC(C)C)C(=O)N(C)[C@@H](C(C)C)C(=O)N1C
	> 10 µM	C/C=C/C[C@@H](C)[C@@H](O)[C@H]1C(=O)N[C@@H](CC)C(=O)N(C)CC(=O)N(C)[C@H](CC(C)C)C(=O)N[C@H](C(C)C)C(=O)N[C@@H](CC(C)C)C(=O)N[C@@H](C)C(=O)N[C@H](C)C(=O)N(C)[C@@H](CC(C)C)C(=O)N(C)[C@@H](CC(C)C)C(=O)N(C)[C@@H](C(C)C)C(=O)N1C
	2.1 µM	C/C=C/C[C@@H](C)[C@@H](O)[C@H]1C(=O)N[C@@H](CCC)C(=O)N(C)CC(=O)N(C)[C@H](CC(C)C)C(=O)N[C@H](C(C)C)C(=O)N(C)[C@H](CC(C)C)C(=O)N[C@@H](C)C(=O)N[C@H](C)C(=O)N[C@@H](CC(C)C)C(=O)N(C)[C@@H](CC(C)C)C(=O)N(C)[C@@H](C(C)C)C(=O)N1C

The next lines start with the compound.

Compound	IC50 (fMet-Leu-Phe receptor)	IC20 [1]
CC/C=C/C[C@@H](C)[C@@H](O)[C@H]1C(=O)N[C@@H](CCC)C(=O)N(C)CC(=O)N(C)[C@@H](CC(C)C)C(=O)N[C@@H](C(C)C)C(=O)N(C)[C@@H](CC(C)C)C(=O)N[C@@H](C)C(=O)N[C@H](C)C(=O)N(C)[C@@H](CC(C)C)C(=O)N(C)[C@@H](CC(C)C)C(=O)N(C)[C@@H](C(C)C)C(=O)N1C	> 10000 nM	
C/C=C/C[C@@H](C)[C@@H](O)[C@H]1C(=O)N[C@@H]([C@@H](C)O)C(=O)N(C)CC(=O)N[C@@H](CC(C)C)C(=O)N[C@@H](CC(C)C)C(=O)N(C)[C@H](CC(C)C)C(=O)N[C@@H](C)C(=O)N[C@](O)(C(C)C)C(=O)N(C)[C@@H](CC(C)C)C(=O)N[C@@H](CC(C)C)C(=O)N(C)[C@@H](C(C)C)C(=O)N1C		0.14 µM
CC/C=C/C[C@@H](C)[C@@H](O)[C@H]1C(=O)N[C@@H](CC)C(=O)N(C)CC(=O)N(C)[C@H](CC(C)C)C(=O)N[C@H](C(C)C)C(=O)N(C)[C@H](CC(C)C)C(=O)N[C@@H](CC)C(=O)N[C@H](C)C(=O)N(C)[C@@H](CC(C)C)C(=O)N(C)[C@@H](CC(C)C)C(=O)N(C)[C@@H](C(C)C)C(=O)N1C		> 10 µM
CC/C=C/C[C@@H](C)[C@@H](O)[C@H]1C(=O)N[C@@H](CC)C(=O)N(C)CC(=O)N(C)[C@@H]([C@@H](C)CC)C(=O)N[C@H](C(C)C)C(=O)N(C)[C@H](CC(C)C)C(=O)N[C@@H](C)C(=O)N[C@H](C)C(=O)N(C)[C@@H](CC(C)C)C(=O)N(C)[C@@H](CC(C)C)C(=O)N(C)[C@@H](C(C)C)C(=O)N1C		1 µM
CCCCCC[C@H]1C(=O)N[C@@H](CC)C(=O)N(C)CC(=O)N(C)[C@H](CC(C)C)C(=O)N[C@H](C(C)C)C(=O)N(C)[C@H](CC(C)C)C(=O)N[C@@H](C)C(=O)N[C@H](C)C(=O)N(C)[C@@H](CC(C)C)C(=O)N(C)[C@@H](CC(C)C)C(=O)N(C)[C@@H](C(C)C)C(=O)N1C		1.7 µM
CC[C@@H]1NC(=O)[C@H](CC(C)C)N(C)C(=O)[C@H](C(C)C)N(C)C(=O)[C@H](CC(C)C)N(C)C(=O)[C@H](CC(C)C)N(C)C(=O)[C@@H](C)NC(=O)[C@H](C)NC(=O)[C@@H](CC(C)C)N(C)C(=O)[C@@H](C(C)C)NC(=O)[C@@H](CC(C)C)N(C)C(=O)CN(C)C1=O		> 10 µM
C/C=C/C[C@@H](C)[C@@H](O)[C@H]1C(=O)N[C@@H]([C@@H](C)O)C(=O)N(C)CC(=O)N(C)[C@H](CC(C)C)C(=O)N[C@@H](C(C)C)C(=O)N(C)[C@H](CC(C)C)C(=O)N[C@@H](C)C(=O)N[C@](O)(C(C)C)C(=O)N(C)[C@@H](CC(C)C)C(=O)N[C@@H](CC(C)C)C(=O)N(C)[C@@H](C(C)C)C(=O)N1C		0.93 µM
C/C=C/C[C@@H](C)[C@@H](O)[C@H]1C(=O)N[C@@H](CC)C(=O)N(C)CC(=O)N[C@@H](C(C)C)C(=O)N[C@H](C(C)C)C(=O)N(C)[C@H](CC(C)C)C(=O)N[C@@H](C)C(=O)N[C@H](C)C(=O)N(C)[C@@H](CC(C)C)C(=O)N(C)[C@@H](CC(C)C)C(=O)N(C)[C@@H](C(C)C)C(=O)N1C		> 10 µM
C/C=C/C[C@@H](C)[C@@H](O)[C@H]1C(=O)N[C@@H](CCC)C(=O)N(C)CC(=O)N(C)[C@H](CC(C)C)C(=O)N[C@@H](CCC)C(=O)N(C)[C@H](CC(C)C)C(=O)NC(C)C(=O)N[C@H](C)C(=O)N(C)[C@@H](CC(C)C)C(=O)N(C)[C@@H](CC(C)C)C(=O)N(C)[C@@H](C(C)C)C(=O)N1C (stereo not given in full)		0.2 µM
C/C=C/C[C@@H](C)[C@@H](O)[C@H]1C(=O)N[C@@H]([C@@H](C)O)C(=O)NCC(=O)N(C)[C@H](CC(C)C)C(=O)N[C@@H](CC(C)C)C(=O)N(C)[C@H](CC(C)C)C(=O)N[C@@H](C)C(=O)N[C@](O)(C(C)C)C(=O)N(C)[C@@H](CC(C)C)C(=O)N[C@@H](CC(C)C)C(=O)N(C)[C@@H](C(C)C)C(=O)N1C		0.13 µM
CC/C=C/C[C@@H](C)[C@@H](O)[C@H]1C(=O)N[C@@H](CCC)C(=O)N(C)CC(=O)N(C)[C@H](CC(C)C)C(=O)N[C@H](C(C)C)C(=O)N(C)[C@H](CC(C)C)C(=O)N[C@@H](C)C(=O)N[C@H](C)C(=O)N(C)[C@@H](CC(C)C)C(=O)N(C)[C@@H](CC(C)C)C(=O)N(C)[C@@H](C(C)C)C(=O)N1C		2.6 µM
CC/C=C/C[C@@H](C)[C@@H](O)[C@H]1C(=O)N[C@@H](CC)C(=O)N(C)CC(=O)N(C)[C@H](CC(C)C)C(=O)N[C@H](C(C)C)C(=O)N(C)[C@@H](C)C(=O)N[C@@H](C)C(=O)N[C@H](C)C(=O)N(C)[C@@H](CC(C)C)C(=O)N(C)[C@@H](CC(C)C)C(=O)N(C)[C@@H](C(C)C)C(=O)N1C		> 10 µM
C/C=C/C[C@@H](C)C[C@H]1C(=O)N[C@@H](CC)C(=O)N(C)CC(=O)N(C)[C@H](CC(C)C)C(=O)N[C@H](C(C)C)C(=O)N(C)[C@H](CC(C)C)C(=O)N[C@@H](C)C(=O)N[C@H](C)C(=O)N(C)[C@@H](CC(C)C)C(=O)N(C)[C@@H](CC(C)C)C(=O)N(C)[C@@H](C(C)C)C(=O)N1C		2.4 µM

— ChEMBL document CHEMBL1135620, “Cyclosporins: structure-activity relationships for the inhibition of the human FPR1 formylpeptide receptor” (J Med Chem, 2002)
